Target: COQ8A^NΔ250 (Homo sapiens, UniProt Q8NI60)
Test: Differential scanning fluorimetry
Assay type: binding
Conditions: 100 μM inhibitor, 10 μM COQ8A^NΔ250
In short: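 Recombinant COQ8A^NΔ250 purified on cobalt IMAC resin, exchanged into 20 mM HEPES pH 7.2, 300 mM NaCl, 10% glycerol, 5 mM BME. They were spun briefly, then kept 10 min at room temperature in the dark before melting.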

Sequence of COQ8A^NΔ250 (Q8NI60 251-647 limits assumed, stated change not applied): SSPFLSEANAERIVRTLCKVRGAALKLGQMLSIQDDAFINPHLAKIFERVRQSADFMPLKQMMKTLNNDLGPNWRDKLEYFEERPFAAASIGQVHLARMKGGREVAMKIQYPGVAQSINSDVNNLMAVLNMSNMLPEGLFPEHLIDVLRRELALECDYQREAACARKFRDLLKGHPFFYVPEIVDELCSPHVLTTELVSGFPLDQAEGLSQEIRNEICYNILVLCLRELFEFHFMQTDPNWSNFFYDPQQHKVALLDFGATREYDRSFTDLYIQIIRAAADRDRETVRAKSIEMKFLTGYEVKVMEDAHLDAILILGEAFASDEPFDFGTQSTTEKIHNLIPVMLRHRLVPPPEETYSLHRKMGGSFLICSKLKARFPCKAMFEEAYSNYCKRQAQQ

C#Cc1cccc(Nc2ncnc3cc(OCCOC)c(OCCOC)cc23)c1 [erlotinib]
COQ8A melting temperature increase (ΔTm): weak-binding control

— PMC9898131 (Nature chemical biology, 2022)
